Converted amounts (≈) assume the structure as drawn.
Assays:
NCI-H460 = assay: Growth inhibition of human NCI-H460 cells by sulforhodamine B method; type: functional
How it was run: (§1)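 Sulforhodamine B assay, with growth inhibition read as reduced formation of cellular protein.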

P388 = assay: Cytotoxicity against mouse P388 cells by sulforhodamine B method; type: functional; how it was run: as §1
DU-145 = assay: Growth inhibition of human DU145 cells by sulforhodamine B method; type: functional; how it was run: as §1
BXPC-3 = assay: Growth inhibition of human BxPC3 cells by sulforhodamine B method; type: functional; how it was run: as §1
SF-295 = assay: Growth inhibition of human SF295 cells by sulforhodamine B method; type: functional; how it was run: as §1
MCF7 [1] = assay: Growth inhibition of human MCF7 after 48 hrs by sulforhodamine B method; type: functional, cell-based; conditions: MCF7, 48 h; how it was run: as §1
Bos taurus [2] = species: Bos taurus; assay: Displacement of [3H]vinblastine from bovine tubulin at 80 uM
How it was run: (§2)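 Bovine brain tubulin at 0.5 mg/mL (5.0 µM) with 5 µM [3H]vinblastine and inhibitor as stated, in 0.5 mM MgCl2, 0.1 M MES pH 6.9 and 4% (v/v) DMSO. Incubated 30 min at 20–22 °C. Bound label separated by centrifugal gel filtration on syringe columns at 2,000 rpm; result is % inhibition ± SD.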

Bos taurus [3] = species: Bos taurus; assay: Displacement of [3H]colchicine from bovine tubulin at 2 uM
How it was run: (§3)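 Bovine brain tubulin at 0.1 mg/mL (1.0 µM) incubated with 5.0 µM [3H]colchicine and inhibitor at the stated concentration. Read-out is inhibition of radiolabel binding to tubulin, in % ± SD.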

Bos taurus [4] = species: Bos taurus; assay: Displacement of [3H]vinblastine from bovine tubulin at 10 uM; how it was run: as §2
Neisseria gonorrhoeae = assay: Antimicrobial activity against Neisseria gonorrhoeae ATCC 49226 by broth microdilution assay; type: functional
How it was run: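 Screened by broth microdilution following NCCLS guidelines for bacteria grown aerobically. Each assay was repeated at least twice, on separate days.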

[5] = Solubility in water; type: physicochemical
Enterococcus faecalis = assay: Antimicrobial activity against Enterococcus faecalis ATCC 29212 by broth microdilution assay; type: functional
How it was run: (§4)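 Broth microdilution following NCCLS standards: M7-A5 for aerobic bacteria and M27-A2 for yeasts. Each assay was repeated at least twice on separate days.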

Cryptococcus neoformans = assay: Antimicrobial activity against Cryptococcus neoformans ATCC 90112 by broth microdilution assay; type: functional; how it was run: as §4
Bos taurus [6] = species: Bos taurus; assay: Displacement of [3H]colchicine from bovine tubulin at 50 uM; how it was run: as §3
Streptococcus pneumoniae = assay: Antimicrobial activity against Streptococcus pneumoniae ATCC 6303 by broth microdilution assay; type: functional; how it was run: as §4
MCF7 [7] = assay: Increase in mitotic index in human MCF7 cells at 10 times the IC50 concentration after 16 hrs; type: functional
How it was run: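 MCF-7 cells grown with drug for 16 h, then DNA stain added. Result is the percentage of cells in mitosis.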

[8] = Inhibition of bovine brain tubulin assembly; parameters: species or system Bos taurus
How it was run: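 Bovine brain tubulin at 1.0 mg/mL (10 µM) assembled with varying inhibitor concentrations. IC50 reported in µM ± SD.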

Row | SMILES | GI50 (NCI-H460) [µg/mL] | GI50 (P388) [µg/mL] | GI50 (DU-145) [µg/mL] | GI50 (BXPC-3) [µg/mL] | GI50 (SF-295) [µg/mL] | GI50 (MCF7 [1]) [µg/mL] | further results
1 | COc1ccc(/C=C\c2cc(OC)c3c(c2)OCO3)cc1NC(=O)[C@H](Cc1ccc(OC(C)(C)C)cc1)NC(=O)OCc1ccccc1 | 0.41 (≈ 0.628 µM) | 0.38 (≈ 0.582 µM) | 0.39 (≈ 0.597 µM) | 0.049 (≈ 0.0751 µM) | 0.44 (≈ 0.674 µM) | 0.36 (≈ 0.552 µM) | –
2 | COc1ccc(/C=C\c2cc(OC)c(OC)c(OC)c2)cc1O [COMBRETASTATIN A4] | – | – | – | – | – | – | Activity (Bos taurus [2]): 0%; Activity (Bos taurus [3]): 98%; Activity (Bos taurus [4]): 0%
3 | CC[C@H](C)[C@@H]([C@@H](CC(=O)N1CCC[C@H]1[C@H](OC)[C@@H](C)C(=O)N[C@@H](Cc1ccccc1)c1nccs1)OC)N(C)C(=O)[C@@H](NC(=O)[C@H](C(C)C)N(C)C)C(C)C [DOLASTATIN-10] | – | – | – | – | – | – | Activity (Bos taurus [4]): 96%
4 | COc1ccc(/C=C\c2cc(OC)c3c(c2)OCO3)cc1NC(=O)[C@H](Cc1ccc(OP(=O)([O-])O)cc1)NP(=O)(O)O.[Na+] | > 1 | 0.27 | > 1 | 18.6 | > 1 | 1.3 | MIC (Neisseria gonorrhoeae): 4 µg/mL
5 | COc1ccc(/C=C\c2cc(OC)c3c(c2)OCO3)cc1NC(=O)[C@@H](N)CC(=O)[O-].[Na+] | 0.3 | 0.361 | 0.33 | 0.38 | 0.25 | 0.51 | solubility [5]: < 100 µg/mL
6 | COc1ccc(/C=C\c2cc(OC)c3c(c2)OCO3)cc1NC(=O)[C@@H](N)Cc1ccc(OP(=O)(O)O)cc1 | > 1 | > 10 | > 1 | > 1 | > 1 | > 1 | MIC (Neisseria gonorrhoeae): 0.125 µg/mL (≈ 0.23 µM); MIC (Enterococcus faecalis): 16 µg/mL (≈ 29.5 µM)
7 | COc1ccc(/C=C\c2cc(OC)c3c(c2)OCO3)cc1NC(=O)[C@H](C)[C@@H](OC)[C@@H]1CCCN1C(=O)OC(C)(C)C | 0.75 (≈ 1.32 µM) | 0.225 (≈ 0.396 µM) | 1.9 (≈ 3.34 µM) | 0.58 (≈ 1.02 µM) | 0.53 (≈ 0.932 µM) | 0.38 (≈ 0.668 µM) | MIC (Cryptococcus neoformans): 64 µg/mL (≈ 113 µM)
8 | COc1ccc(/C=C\c2cc(OC)c3c(c2)OCO3)cc1NC(=O)[C@@H](N)Cc1ccc(O)cc1.Cl | 0.096 | 0.0329 | 0.08 | 0.064 | 0.064 | 0.041 | solubility [5]: < 100 µg/mL
9 | CC[C@H](C)[C@@H]([C@@H](CC(=O)N1CCC[C@H]1[C@H](OC)[C@@H](C)C(=O)O)OC)N(C)C(=O)[C@@H](NC(=O)[C@H](C(C)C)N(C)C)C(C)C | – | – | – | – | – | – | Activity (Bos taurus [2]): 87%; Activity (Bos taurus [6]): 5.2%
10 | COc1ccc(/C=C\c2cc(OC)c3c(c2)OCO3)cc1N | – | – | – | – | – | – | Activity (Bos taurus [2]): 0%; Activity (Bos taurus [3]): 85%; Activity (Bos taurus [4]): 0%
11 | COc1ccc(/C=C\c2cc(OC)c3c(c2)OCO3)cc1NC(=O)[C@H](C)[C@@H](OC)[C@@H]1CCCN1.O=C(O)C(F)(F)F | 0.062 | 0.0263 | 0.26 | 0.23 | 0.054 | 0.07 | MIC (Neisseria gonorrhoeae): 16 µg/mL; MIC (Enterococcus faecalis): 32 µg/mL; MIC (Cryptococcus neoformans): 64 µg/mL; MIC (Streptococcus pneumoniae): 8 µg/mL
12 | CC[C@H](C)[C@@H]([C@@H](CC(=O)N1CCC[C@H]1[C@H](OC)[C@@H](C)C(=O)Nc1cc(/C=C\c2cc(OC)c3c(c2)OCO3)ccc1OC)OC)N(C)C(=O)[C@@H](NC(=O)[C@H](C(C)C)N(C)C)C(C)C | 0.025 (≈ 0.0284 µM) | < 0.01 | 0.02 (≈ 0.0227 µM) | 0.048 (≈ 0.0545 µM) | 0.0031 (≈ 0.00352 µM) | 0.032 (≈ 0.0364 µM) | Activity (Bos taurus [2]): 87%; Activity (Bos taurus [4]): 48%; Activity (MCF7 [7]): 57%; Activity (Bos taurus [6]): 30%; IC50 [8]: 1300 nM
13 | COc1ccc(/C=C\c2cc(OC)c3c(c2)OCO3)cc1NC(=O)[C@H](CC(=O)OC(C)(C)C)NC(=O)OC(C)(C)C | 1.7 (≈ 2.98 µM) | 0.385 (≈ 0.675 µM) | 2.3 (≈ 4.03 µM) | 3.4 (≈ 5.96 µM) | 2.4 (≈ 4.21 µM) | 3 (≈ 5.26 µM) | –
14 | COc1ccc(/C=C\c2cc(OC)c3c(c2)OCO3)cc1NC(=O)[C@H](Cc1ccc(OP(=O)(OCc2ccccc2)OCc2ccccc2)cc1)NC(=O)OCc1ccccc1 | > 10 | 0.133 (≈ 0.155 µM) | > 10 | > 10 | > 10 | > 10 | MIC (Enterococcus faecalis): 64 µg/mL (≈ 74.7 µM)
15 | COc1ccc(/C=C\c2cc(OC)c3c(c2)OCO3)cc1NC(=O)[C@H](Cc1ccc(OP(=O)(OCc2ccccc2)OCc2ccccc2)cc1)NP(=O)(OCc1ccccc1)OCc1ccccc1 | – | 10 (≈ 10.2 µM) | – | – | – | – | –

Reference: ChEMBL document CHEMBL1141770, “Antineoplastic agents. 515. Synthesis of human cancer cell growth inhibitors derived from 3,4-methylenedioxy-5,4'-dimethoxy-3'-amino-Z-stilbene” (J Nat Prod, 2005)
